Bioassay records from PubChem BioAssay.
Hits are enriched below; roughly 3% of the tested compounds scored in any of these assays.
PfGluPho inh: PfG6PD enzyme inhibitors, primary screen, biochemical, fluorescence intensity, uHTS; PfGluPho enzyme, NADPH resazurin-diaphorase fluorescence; inhibition, % at 20 µM; 350,000 compounds, 0.78% hits;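 active = inhibition reaching at least a set limit at 20 µM in the primary screen, cut at about 59% in these data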;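 note: 0% = DMSO wells with substrate and 100% = DMSO wells lacking glucose-6-phosphate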
MC4R barr agon: MC4R agonists recruiting beta-arrestin, primary screen, cell-based, luminescence, agonist arm of biased-ligand search; activation, % at 8.9 µM; U2OS MC4R beta-arrestin complementation; percent of melanotan II response, DMSO zero; Melanocortin receptor 4 (Homo sapiens), P32245; AID 540308, 2011; 360,000 compounds, 0.98% hits;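 active = activation above a per-plate cutoff, the mean activation of sample wells on that plate plus 3 SD, cut at about 8% in these data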
MC4R antagonist: MC4R antagonists of cAMP signaling, primary screen, cell-based, TR-FRET, antagonist arm of biased-ligand search | MC4R-expressing cells, MTII-stimulated cAMP, LANCE TR-FRET | 360,000 compounds, 0.48% hits | Melanocortin receptor 4 (Homo sapiens), P32245 | inhibition, % at 6.5 µM;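 active = inhibition above its plate's cutoff, the mean of tested wells on that plate plus 3 SD, cut at about 29% in these data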;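 note: 0% = Melanotan II alone and 100% = Melanotan II plus saturating MCL0020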
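Assay system: U2OS cells stably expressing human melanocortin 4 receptor (MC4R) / Dosing: 6.5 µM / Timing: compound 30 min, challenge 1 h, detection 1 h / Measured by: Eu-cAMP/anti-cAMP TR-FRET, emission 671 nm / Replicates: singlicate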
Beta2AR agonist: beta2AR agonists driving receptor internalization, primary screen, cell-based, FAP fluorogen, flow cytometry; Am2.2-beta2AR cells; response, % (concentration not given with the values); 340,000 compounds, 0.43% hits;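 active = response above a set limit, near 3 SD of response in nonfluorescent compounds, cut at about 42% in these data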
ABHD5-PLIN5 inh: ABHD5-PLIN5 interaction inhibitors, primary screen, cell lysate, split luciferase complementation, luminescence | Split G. princeps luciferase complementation, 4 h | inhibition, % at 4 µM | 360,000 compounds, 0.78% hits | AID 602281, 2012;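 active = inhibition above the mean inhibition across every tested compound plus 3 SD, cut at about 22% in these data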;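 note: 0% = DMSO only wells and the 100% control is not disclosed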
Target sequence (Q00G26 whole entry, looked up): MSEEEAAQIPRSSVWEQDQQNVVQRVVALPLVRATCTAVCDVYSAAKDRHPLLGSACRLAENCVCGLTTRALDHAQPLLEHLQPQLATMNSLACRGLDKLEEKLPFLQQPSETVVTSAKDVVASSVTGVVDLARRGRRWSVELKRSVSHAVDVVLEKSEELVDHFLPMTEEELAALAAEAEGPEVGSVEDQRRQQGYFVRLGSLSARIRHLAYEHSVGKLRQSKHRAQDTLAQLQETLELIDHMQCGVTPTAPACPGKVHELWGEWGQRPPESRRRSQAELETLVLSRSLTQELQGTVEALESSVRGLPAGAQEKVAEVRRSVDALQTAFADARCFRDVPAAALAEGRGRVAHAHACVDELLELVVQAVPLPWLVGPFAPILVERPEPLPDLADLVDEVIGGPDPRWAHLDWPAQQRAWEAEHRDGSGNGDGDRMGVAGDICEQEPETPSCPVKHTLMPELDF
Target sequence (Q8WTS1 whole entry, looked up): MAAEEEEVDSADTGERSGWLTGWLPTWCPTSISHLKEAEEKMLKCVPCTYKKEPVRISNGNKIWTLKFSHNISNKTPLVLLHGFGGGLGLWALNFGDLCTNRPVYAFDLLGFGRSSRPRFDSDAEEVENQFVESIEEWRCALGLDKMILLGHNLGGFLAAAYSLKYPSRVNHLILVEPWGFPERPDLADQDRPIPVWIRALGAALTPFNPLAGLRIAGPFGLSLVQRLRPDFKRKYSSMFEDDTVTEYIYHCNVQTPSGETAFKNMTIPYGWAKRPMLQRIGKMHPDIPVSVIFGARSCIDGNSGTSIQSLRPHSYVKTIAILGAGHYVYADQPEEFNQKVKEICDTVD
PfGluPho conf: PfG6PD inhibitors, hit retest, confirmation, biochemical, fluorescence intensity, single concentration. inhibition, % at 20 µM. AID 504753, 2011. shares compounds with PfGluPho inh. 2,400 compounds, 34% hits. recombinant PfGluPho, NADPH-diaphorase-resazurin fluorescence;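 active = inhibition of at least 50% at 20 µM in any single replicate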;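 note: 0% = DMSO with substrate and 100% = DMSO lacking glucose-6-phosphate substrate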
Diaph ctr 10uM: diaphorase inhibitors and chemical oxidizers, confirmation, counter-screen for P. falciparum G6PD inhibitor project, biochemical, fluorescence intensity, 10 µM NADPH. shares compounds with PfGluPho inh. inhibition, % at 20 µM. diaphorase-coupled resazurin reduction, NADPH 10 uM. AID 504862, 2011. 820 compounds, 39% hits;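 active = average inhibition reaching 50% or more with the compound at 20 µM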;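 note: resorufin red fluorescence formed as diaphorase reduces resazurin using NADPH; 0% = DMSO with enzyme and 100% = DMSO without enzyme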
Diaphorase 30uM: diaphorase inhibitors and chemical oxidizers, confirmation, counter-screen for P. falciparum G6PD inhibitor project, biochemical, fluorescence intensity, 30 µM NADPH; Diaphorase/resazurin coupled assay, resorufin fluorescence; shares compounds with PfGluPho inh; inhibition, % at 20 µM; AID 504863, 2011; 820 compounds, 29% hits;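 active = inhibition averaging 50% or more, tested at 20 µM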;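 note: 0% = DMSO with enzyme and 100% = DMSO wells lacking diaphorase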
* = called active by the depositor; / = no result shown.

SMILES	PfGluPho inh	MC4R barr agon	MC4R antagonist	Beta2AR agonist	ABHD5-PLIN5 inh	PfGluPho conf	others
COc1ccccc1N1C(=O)C=C(Sc2nc(C)cc(C)n2)C1=O	79*	0	2	7	11	87*	Diaph ctr 10uM=-4;Diaphorase 30uM=-15
COc1c2ccoc2c(OCC=C(C)C)c2oc(=O)ccc12	68*	2	15	-10	2	54*	Diaph ctr 10uM=18;Diaphorase 30uM=29
COc1ccc2[nH]c(=O)c(CN(CC3CCCO3)S(=O)(=O)c3ccccc3F)cc2c1 (centres undefined)	-14	-1	0	3	13	/
Cc1cccc(N=Nc2ccc(O)c3ncccc23)c1	-10	-4	4	9	-2	/
Nc1cc(-c2ccncc2)c[nH]c1=O	64*	0	6	-1	-23	30
CC(C)(C)NC(=O)C(c1ccc(C#N)cc1)n1c(=O)c(-c2ccccc2)nc2ccccc21 (centres undefined)	/	/	/	/	3	/
O=C1C(c2cc(=O)c3ccccc3[nH]2)=C(O)c2ccccc21	83*	-3	0	10	6	65*	Diaph ctr 10uM=50*;Diaphorase 30uM=45
CCOc1cc(/C=N/Nc2nnc(C)n2N)ccc1O	59*	-1	-2	-1	-21	48
COc1ccc(CNC(=O)C2CCC(CNc3c(N4CCC(C)CC4)c(=O)c3=O)CC2)cc1 (centres undefined)	-2	-1	1	-20	-1	/
CCOc1ccc(S(=O)(=O)NCc2ccccc2Cl)cc1C(N)=O	75*	-2	0	1	3	32
Cc1ccc(-n2c(C)cc(C(=O)NS(=O)(=O)c3ccc(C)cc3)c2C)cc1	-30	2	12	-22	5	/
CCOc1ccc(/C=C/c2[nH]c(=O)[nH]c(=O)c2[N+](=O)[O-])cc1	-3	0	8	-14	3	/
CCOc1ccc(S(=O)(=O)Nc2cc(SCC(=O)O)c(O)c3ccccc23)cc1	104*	0	-8	1	-18	97*	Diaph ctr 10uM=46;Diaphorase 30uM=32
CC(C)C[C@@H]1O[C@H](CCc2ccccc2)CC2=C1C(=O)OC(C)(C)O2	/	/	/	/	-4	/
O=C(C[C@@H]1C/C=C\C[C@H](Cc2ccc(F)cc2)C(=O)OC[C@@H](c2ccccc2)NC1=O)NCCO	-9	3	5	5	-2	/
O=C(O)CCC(=O)NNC(=O)c1cccs1	-19	-1	1	-6	-1	/
Cc1ccc(S(=O)c2ccc([N+](=O)[O-])c3nonc23)cc1 (centres undefined)	117*	0	-22	/	13	103*	Diaph ctr 10uM=11;Diaphorase 30uM=11
O=[N+]([O-])c1cccc(-c2nc3ccc([N+](=O)[O-])cc3[nH]2)c1	108*	-3	6	3	0	72*	Diaph ctr 10uM=60*;Diaphorase 30uM=59*
Cc1ccc(Nc2c([N+](=O)[O-])ccc3nonc23)c(C)c1	7	1	0	-1	0	/
O=C1CCCC(O)=C1C(C#Cc1ccccc1)C1=C(O)CCCC1=O	64*	-2	0	10	10	40
CCc1nnc(NC(=O)c2cccc(OC)c2)s1	62*	0	7	5	3	42
COc1ccc([N+](=O)[O-])cc1COc1cc(C)cc2oc(=O)cc(-c3ccccc3)c12	86*	0	15	1	3	28
O=C(c1ccccc1NS(=O)(=O)c1ccccc1[N+](=O)[O-])N1CCOCC1	-8	-2	0	-1	-6	/
COc1ccc(/C=N/NC(=O)c2cccc(C(=O)N/N=C/c3ccc(OC)c(OC)c3)n2)cc1OC	-13	-3	-4	-6	-6	/
Cc1ccc(C(=O)c2c3ccccc3[n+]([O-])n2CCC(N)=O)cc1	-6	-2	-5	-5	-2	/
O=C1/C(=C/Nc2cccc([N+](=O)[O-])c2)CCc2ccccc21	67*	9.2*	26	-7	-16	35
